# Experimental data: ChEMBL document CHEMBL4257465, “Strigolactones: a plant phytohormone as novel anti-inflammatory agents” (Medchemcomm, 2018)
# Legend:
# RAW264.7 [1] = experiment: Antiinflammatory activity in mouse RAW264.7 cells assessed as inhibition of LPS-induced NO production pretreated for 2 hrs followed by LPS stimulation measured after 24 hrs by Griess assay; type: functional, cell-based
# Procedure, shortened: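 RAW264.7 murine macrophages (DMEM, 10% serum, 37 °C, 5% CO2) seeded at 5 × 10^4 cells/well and cultured 18 h. Compounds tested at 1–100 μM (DMSO 0.1% v/v), with LPS (E. coli 0127:B8) at 100 ng mL−1. Supernatant nitrite read with Griess reagent (10 min, room temperature, OD540).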
# RAW264.7 [2] = experiment: Antiinflammatory activity in LPS-induced mouse RAW264.7 cells assessed as IL-6 levels at 10 uM pretreated for 2 hrs followed by LPS stimulation and measured after 24 hrs by ELISA (reference value: 1966.6 +/- 102.3 pg/ml); type: functional
# Procedure, shortened: (§1)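 RAW264.7 murine macrophages (DMEM, 10% serum, 37 °C, 5% CO2) seeded at 5 × 10^5 cells per well, pretreated 2 h with compound at 10, 5, 2.5 or 1.25 μM (DMSO 0.1% v/v), then LPS (E. coli 0127:B8) 100 ng mL−1 added. Supernatant TNF-α or IL-6 read by mouse ELISA kit after 6, 12 and 24 h. Mean ± SD, n = 3, three independent experiments.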
# [3] = Cytotoxicity against mouse RAW264.7 cells assessed as cell viability at 10 uM after 48 hrs by MTT assay (reference value: 100%); type: cell-based; details: read-out: Activity
# Procedure, shortened: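 RAW264.7 cells seeded at 4 × 10^3 per well, cultured overnight, exposed to compound (DMSO 0.1% v/v) for 48 h. MTT 0.5 mg mL−1 added for 4 h at 37 °C, formazan dissolved in DMSO, OD570 read. Viability relative to medium-only cells set as 100%. Mean ± SD (n = 5), three independent experiments.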
# RAW264.7 [4] = experiment: Antiinflammatory activity in LPS-induced mouse RAW264.7 cells assessed as IL-6 levels at 5 uM pretreated for 2 hrs followed by LPS stimulation and measured after 24 hrs by ELISA (reference value: 1966.6 +/- 102.3 pg/ml); type: functional; procedure, shortened: as §1
# RAW264.7 [5] = experiment: Antiinflammatory activity in LPS-induced mouse RAW264.7 cells assessed as TNFalpha levels at 5 uM pretreated for 2 hrs followed by LPS stimulation and measured after 12 hrs by ELISA (reference value: 5313.7 +/- 420.9 pg/ml); type: functional; procedure, shortened: as §1
# RAW264.7 [6] = experiment: Antiinflammatory activity in LPS-induced mouse RAW264.7 cells assessed as TNFalpha levels at 5 uM pretreated for 2 hrs followed by LPS stimulation and measured after 6 hrs by ELISA (reference value: 4377.1 +/- 318.6 pg/ml); type: functional; procedure, shortened: as §1
# RAW264.7 [7] = experiment: Antiinflammatory activity in LPS-induced mouse RAW264.7 cells assessed as TNFalpha levels at 10 uM pretreated for 2 hrs followed by LPS stimulation and measured after 24 hrs by ELISA (reference value: 9653.7 +/- 377.3 pg/ml); type: functional; procedure, shortened: as §1
# RAW264.7 [8] = experiment: Antiinflammatory activity in LPS-induced mouse RAW264.7 cells assessed as IL-6 levels at 10 uM pretreated for 2 hrs followed by LPS stimulation and measured after 6 hrs by ELISA (reference value: 472.3 +/- 25.8 pg/ml); type: functional; procedure, shortened: as §1
# RAW264.7 [9] = experiment: Antiinflammatory activity in LPS-induced mouse RAW264.7 cells assessed as IL-6 levels at 5 uM pretreated for 2 hrs followed by LPS stimulation and measured after 12 hrs by ELISA (reference value: 1394 +/- 62.6 pg/ml); type: functional; procedure, shortened: as §1
# RAW264.7 [10] = experiment: Antiinflammatory activity in LPS-induced mouse RAW264.7 cells assessed as IL-6 levels at 2.5 uM pretreated for 2 hrs followed by LPS stimulation and measured after 12 hrs by ELISA (reference value: 1394 +/- 62.6 pg/ml); type: functional; procedure, shortened: as §1
# RAW264.7 [11] = experiment: Antiinflammatory activity in LPS-induced mouse RAW264.7 cells assessed as IL-6 levels at 1.25 uM pretreated for 2 hrs followed by LPS stimulation and measured after 24 hrs by ELISA (reference value: 1966.6 +/- 102.3 pg/ml); type: functional; procedure, shortened: as §1
# RAW264.7 [12] = experiment: Antiinflammatory activity in LPS-induced mouse RAW264.7 cells assessed as IL-6 levels at 1.25 uM pretreated for 2 hrs followed by LPS stimulation and measured after 12 hrs by ELISA (reference value: 1394 +/- 62.6 pg/ml); type: functional; procedure, shortened: as §1
# RAW264.7 [13] = experiment: Antiinflammatory activity in LPS-induced mouse RAW264.7 cells assessed as IL-6 levels at 2.5 uM pretreated for 2 hrs followed by LPS stimulation and measured after 6 hrs by ELISA (reference value: 472.3 +/- 25.8 pg/ml); type: functional; procedure, shortened: as §1
# RAW264.7 [14] = experiment: Antiinflammatory activity in LPS-induced mouse RAW264.7 cells assessed as IL-6 levels at 2.5 uM pretreated for 2 hrs followed by LPS stimulation and measured after 24 hrs by ELISA (reference value: 1966.6 +/- 102.3 pg/ml); type: functional; procedure, shortened: as §1
# RAW264.7 [15] = experiment: Antiinflammatory activity in LPS-induced mouse RAW264.7 cells assessed as IL-6 levels at 1.25 uM pretreated for 2 hrs followed by LPS stimulation and measured after 6 hrs by ELISA (reference value: 472.3 +/- 25.8 pg/ml); type: functional; procedure, shortened: as §1
# RAW264.7 [16] = experiment: Antiinflammatory activity in LPS-induced mouse RAW264.7 cells assessed as TNFalpha levels at 2.5 uM pretreated for 2 hrs followed by LPS stimulation and measured after 24 hrs by ELISA (reference value: 9653.7 +/- 377.3 pg/ml); type: functional; procedure, shortened: as §1
# RAW264.7 [17] = experiment: Antiinflammatory activity in LPS-induced mouse RAW264.7 cells assessed as TNFalpha levels at 1.25 uM pretreated for 2 hrs followed by LPS stimulation and measured after 6 hrs by ELISA (reference value: 4377.1 +/- 318.6 pg/ml); type: functional; procedure, shortened: as §1
# RAW264.7 [18] = experiment: Antiinflammatory activity in LPS-induced mouse RAW264.7 cells assessed as TNFalpha levels at 5 uM pretreated for 2 hrs followed by LPS stimulation and measured after 24 hrs by ELISA (reference value: 9653.7 +/- 377.3 pg/ml); type: functional; procedure, shortened: as §1
# RAW264.7 [19] = experiment: Antiinflammatory activity in LPS-induced mouse RAW264.7 cells assessed as TNFalpha levels at 2.5 uM pretreated for 2 hrs followed by LPS stimulation and measured after 6 hrs by ELISA (reference value: 4377.1 +/- 318.6 pg/ml); type: functional; procedure, shortened: as §1
# RAW264.7 [20] = experiment: Antiinflammatory activity in LPS-induced mouse RAW264.7 cells assessed as TNFalpha levels at 1.25 uM pretreated for 2 hrs followed by LPS stimulation and measured after 24 hrs by ELISA (reference value: 9653.7 +/- 377.3 pg/ml); type: functional; procedure, shortened: as §1
# RAW264.7 [21] = experiment: Antiinflammatory activity in LPS-induced mouse RAW264.7 cells assessed as IL-6 levels at 10 uM pretreated for 2 hrs followed by LPS stimulation and measured after 12 hrs by ELISA (reference value: 1394 +/- 62.6 pg/ml); type: functional; procedure, shortened: as §1
# RAW264.7 [22] = experiment: Antiinflammatory activity in LPS-induced mouse RAW264.7 cells assessed as IL-6 levels at 5 uM pretreated for 2 hrs followed by LPS stimulation and measured after 6 hrs by ELISA (reference value: 472.3 +/- 25.8 pg/ml); type: functional; procedure, shortened: as §1
# RAW264.7 [23] = experiment: Antiinflammatory activity in LPS-induced mouse RAW264.7 cells assessed as TNFalpha levels at 10 uM pretreated for 2 hrs followed by LPS stimulation and measured after 12 hrs by ELISA (reference value: 5313.7 +/- 420.9 pg/ml); type: functional; procedure, shortened: as §1
# RAW264.7 [24] = experiment: Antiinflammatory activity in LPS-induced mouse RAW264.7 cells assessed as TNFalpha levels at 10 uM pretreated for 2 hrs followed by LPS stimulation and measured after 6 hrs by ELISA (reference value: 4377.1 +/- 318.6 pg/ml); type: functional; procedure, shortened: as §1
structure (smiles),measurement,setting,value
CC1=C[C@@H](O/C=C2/C(=O)OC3c4ccccc4CC23)OC1=O (some centres undefined),IC50,RAW264.7 [1],4.32 µM
CC1C[C@H](O/C=C2/C(=O)OC3c4ccccc4CC23)OC1=O (some centres undefined),IC50,RAW264.7 [1],42.1 µM
CC1C[C@H](O/C=C2/C(=O)O[C@H]3c4ccccc4C[C@@H]23)OC1=O (some centres undefined),IC50,RAW264.7 [1],60.5 µM
CC1=C[C@@H](O/C=C2/C(=O)O[C@@H]3c4ccccc4C[C@H]23)OC1=O,IC50,RAW264.7 [1],6.62 µM
CC1C[C@@H](O/C=C2/C(=O)O[C@H]3c4ccccc4C[C@@H]23)OC1=O (some centres undefined),IC50,RAW264.7 [1],35.4 µM
CC1C[C@@H](O/C=C2/C(=O)O[C@@H]3c4ccccc4C[C@H]23)OC1=O (some centres undefined),IC50,RAW264.7 [1],64.6 µM
C[C@@H]1C[C@H]2[C@@H]3CCC4=CC(=O)C=C[C@]4(C)[C@@]3(F)[C@@H](O)C[C@]2(C)[C@@]1(O)C(=O)CO [DEXAMETHASONE],Activity,RAW264.7 [2],924.1 pg/mL
same,"viability at 48 h, 10 µM",[3],100%
same,Activity,RAW264.7 [4],1336.5 pg/mL
same,IC50,RAW264.7 [1],2.66 µM
same,Activity,RAW264.7 [5],4063.6 pg/mL
same,Activity,RAW264.7 [6],3219.4 pg/mL
same,Activity,RAW264.7 [7],6458.3 pg/mL
same,Activity,RAW264.7 [8],269.5 pg/mL
same,Activity,RAW264.7 [9],927.7 pg/mL
same,Activity,RAW264.7 [10],1120.3 pg/mL
same,Activity,RAW264.7 [11],1770.4 pg/mL
same,Activity,RAW264.7 [12],1240.5 pg/mL
same,Activity,RAW264.7 [13],393.4 pg/mL
same,Activity,RAW264.7 [14],1594.9 pg/mL
same,Activity,RAW264.7 [15],422.7 pg/mL
same,Activity,RAW264.7 [16],8187.9 pg/mL
same,Activity,RAW264.7 [17],4056.3 pg/mL
same,Activity,RAW264.7 [18],7533.7 pg/mL
same,Activity,RAW264.7 [19],3671.8 pg/mL
same,Activity,RAW264.7 [20],8748.1 pg/mL
same,Activity,RAW264.7 [21],791 pg/mL
same,Activity,RAW264.7 [22],332.8 pg/mL
same,Activity,RAW264.7 [23],3393.5 pg/mL
same,Activity,RAW264.7 [24],2655 pg/mL
CC1C[C@@H](O/C=C2/C(=O)OC3c4ccccc4CC23)OC1=O (some centres undefined),IC50,RAW264.7 [1],44.5 µM
CC1C[C@H](O/C=C2/C(=O)O[C@@H]3c4ccccc4C[C@H]23)OC1=O (some centres undefined),IC50,RAW264.7 [1],32.3 µM
CC1=C[C@H](O/C=C2/C(=O)OC3c4ccccc4CC23)OC1=O (some centres undefined),IC50,RAW264.7 [1],4.06 µM
CC1=C[C@H](O/C=C2/C(=O)O[C@H]3c4ccccc4C[C@@H]23)OC1=O,IC50,RAW264.7 [1],6.34 µM
